Read-outs that look alike come from different tables or passages of the source.
What was measured:
[1] = major circulating metabolites of ertugliflozin; cited from earlier work
[2] = type: in vivo, human; details: for MRAUCinf (metabolite‐to‐parent ratio for AUC): corrected for molecular weight, geometric mean (geometric %CV)
[3] = as high as 300 mg (single dose), 100 mg once daily (up to 14 days), 25 mg once daily (up to 12 weeks); ref data on file, 9, 10; cited from earlier work
[4] = test system: SGLT2‐mediated glucose transport; assay: 24-hour inhibition of glucose reabsorption; type: in vivo, human; details: day 1
[5] = test system: T2DM and healthy subjects; assay: Safety and tolerability of a single 15-mg dose; type: in vivo, human
Procedure, shortened: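 Open-label, nonrandomized single oral 15 mg dose (three 5-mg tablets) after a 4-hour fast. Usual antihyperglycemic agents were given 4 h post-dose. AEs were recorded throughout and coded with MedDRA 17.1. ECGs were taken at screening, predose and day 5. Sitting and supine/standing blood pressure and pulse were taken predose and at 1, 2, 4 and 96 h post-dose.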

[6] = cited from earlier work
[7] = Urinary excretion and renal clearance of ertugliflozin and metabolites; type: in vivo, human; details: subjects with normal renal function
[8] = test system: urinary glucose excretion; assay: Change from baseline in 24-hour urinary glucose excretion; type: in vivo, human; details: for Change from baseline to day 1 in 24‐hour urinary glucose excretion, geometric mean / Change from baseline to day 1 in 24‐hour urinary glucose excretion, mean (SD) / Change from baseline to day 1 in 24‐hour urinary glucose excretion, median: 15 mg single oral dose
Procedure, shortened: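 Single oral 15 mg dose given as three 5-mg tablets after a 4-hour fast. Baseline urine was collected on day –2 (–48 to –24 h) and post-dose urine in 0‑4, 4‑8, 8‑12 and 12‑24 h intervals, with glucose measured centrally. 24-h UGE is the sum of the intervals. Log-transformed change was compared by 1-way ANOVA against T2DM with normal renal function, without plasma glucose correction. eGFR bands: mild 60‑89, moderate 30‑59 mL/min.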

[9] = T2DM, moderate renal impairment
[10] = single 15‐mg dose, all renal function groups

In the case of `CCOc1ccc(Cc2cc([C@]34OC[C@](CO)(O3)[C@@H](O)[C@H](O[C@@H]3O[C@H](C(=O)O)[C@@H](O)[C@H](O)[C@H]3O)[C@H]4O)ccc2Cl)cc1` [PF‐06481944, 3‐O‐β‐glucuronide], the “pharmacological activity of metabolite” value [1] is given as “pharmacologically inactive”, the “median tmax range of metabolites” value ([2]; after ertugliflozin 15 mg, across all groups) is given as 2 to 4 h and the “MRAUCinf (metabolite‐to‐parent ratio for AUC)” value ([2]; T2DM, mild renal impairment) is given as 0.98 (45). The “MRAUCinf (metabolite‐to‐parent ratio for AUC)” value [2, 9] was 1.26 (52), the “MRAUCinf (metabolite‐to‐parent ratio for AUC)” value ([2]; T2DM, normal renal function) was 0.93 (39) and the “MRAUCinf (metabolite‐to‐parent ratio for AUC)” value ([2]; T2DM, severe renal impairment) was 1.03 (37). The “MRAUCinf (metabolite‐to‐parent ratio for AUC)” value ([2]; healthy, normal renal function) was 0.64 (29).

For `CCOc1ccc(Cc2cc([C@]34OC[C@](CO)(O3)[C@@H](O)[C@H](O)[C@H]4O)ccc2Cl)cc1` [ertugliflozin, Ertugliflozin], the “tolerability of higher oral doses” value [3] is listed as “well tolerated”, the “geometric mean change from baseline in 24‐hour percentage inhibition of glucose reabsorption” value ([4]; T2DM, mild renal impairment) is listed as 25.58% and the “geometric mean change from baseline in 24‐hour percentage inhibition of glucose reabsorption” value [4, 9] is listed as 28.84%. For the same molecule, the “geometric mean change from baseline in 24‐hour percentage inhibition of glucose reabsorption” value ([4]; T2DM, normal renal function) was 33.34%, the “geometric mean change from baseline in 24‐hour percentage inhibition of glucose reabsorption” value ([4]; T2DM, severe renal impairment) was 24.25% and the “geometric mean change from baseline in 24‐hour percentage inhibition of glucose reabsorption” value ([4]; healthy subjects) was 29.19%. It also gave a subjects experiencing hypoglycemia ([5]; T2DM mild renal impairment group, receiving glyburide) of 1 subject, a subjects experiencing hypoglycemia ([5]; T2DM severe renal impairment group, receiving long‐acting insulin) of 2 subjects and a subjects experiencing hypoglycemia ([5]; all groups (n = 36)) of 3 subjects. For the same molecule, the “intensity of AEs” value ([5]; single 15‐mg dose, all AEs) was “mild”, the “deaths, serious AEs, severe AEs, discontinuations due to AEs” value [5, 10] was “no deaths, serious AEs, severe AEs, or temporary or permanent discontinuations due to AEs” and the “laboratory findings, vital signs, ECG findings” value [5, 10] was “no abnormal laboratory findings or changes in vital signs (including postural changes) or ECG findings of clinical significance”. The tolerability [5, 10] was “well tolerated”, the “Urinary excretion of unchanged drug, share of elimination” value ([6]; human absorption, distribution, metabolism, and excretion studies) was 1.5% and the “median time to maximum concentration (tmax)” value ([6]; oral administration, fasted state, ref data on file, 15, 16) was “approximately 1 hour”. The “terminal elimination half‐life (t1/2)” value ([6]; oral administration, ref data on file, 15, 16) was “approximately 17 hours”, the “dose proportionality in exposure (AUC and Cmax)” value ([6]; over the range of 0.5 to 300 mg, ref data on file, 15, 16) was “dose proportionality” and the Ae96% [7] was “approximately 1%”. The “Change from baseline to day 1 in 24‐hour urinary glucose excretion, geometric mean” value ([8]; T2DM, mild renal impairment) was 35.98 g, the “Change from baseline to day 1 in 24‐hour urinary glucose excretion, mean (SD)” value (shortened to “Change from baseline … (SD)”) ([8]; T2DM, mild renal impairment) was 48.67 (37.72) g and the “Change from baseline to day 1 in 24‐hour urinary glucose excretion, median” value (shortened to “Change from baseline … median”) ([8]; T2DM, mild renal impairment) was 36.4 g. For the same molecule, the “Change from baseline to day 1 in 24‐hour urinary glucose excretion, geometric mean” value [8, 9] was 27.55 g, the “Change from baseline … (SD)” value [8, 9] was 32.64 (21.32) g and the “Change from baseline … median” value [8, 9] was 28.8 g. The “Change from baseline to day 1 in 24‐hour urinary glucose excretion, geometric mean” value ([8]; T2DM, normal renal function) was 72.31 g, the “Change from baseline … (SD)” value ([8]; T2DM, normal renal function) was 75.12 (24.36) g and the “Change from baseline … median” value ([8]; T2DM, normal renal function) was 68.1 g. The “Change from baseline to day 1 in 24‐hour urinary glucose excretion, geometric mean” value ([8]; T2DM, severe renal impairment) was 10.09 g, the “Change from baseline … (SD)” value ([8]; T2DM, severe renal impairment) was 11.29 (5.81) g and the “Change from baseline … median” value ([8]; T2DM, severe renal impairment) was 10.3 g. The “Change from baseline to day 1 in 24‐hour urinary glucose excretion, geometric mean” value ([8]; healthy, normal renal function) was 46.33 g, the “Change from baseline … (SD)” value ([8]; healthy, normal renal function) was 48.16 (14.04) g and the “Change from baseline … median” value ([8]; healthy, normal renal function) was 45.8 g. The “change from baseline in 24‐hour UGE, 1‐way ANOVA” value (“change … 1‐way ANOVA” for short) ([8]; T2DM, mild renal impairment) was 36.0 g, the “change … 1‐way ANOVA” value [8, 9] was 27.6 g and the “change … 1‐way ANOVA” value ([8]; T2DM, normal renal function) was 72.3 g. The “change … 1‐way ANOVA” value ([8]; T2DM, severe renal impairment) was 10.1 g, the Tmax ([2]; human, plasma, po, 15 mg, median tmax, 15 mg single oral dose, across all groups) was 1 to 1.51 h and the “predicted mean (90%CI) AUC from log‐linear regression vs BSA‐unnormalized eGFR” value ([2]; mild renal impairment (eGFR = 75 mL/min)) was 1585 (1461‐1719) ng·h/mL. The “predicted mean (90%CI) AUC from log‐linear regression vs BSA‐unnormalized eGFR” value ([2]; moderate renal impairment (eGFR = 45 mL/min)) was 1875 (1698‐2071) ng·h/mL, the “predicted mean (90%CI) AUC from log‐linear regression vs BSA‐unnormalized eGFR” value ([2]; normal renal function (eGFR = 105 mL/min)) was 1340 (1194‐1503) ng·h/mL and the “predicted mean (90%CI) AUC from log‐linear regression vs BSA‐unnormalized eGFR” value ([2]; severe renal impairment (eGFR = 15 mL/min)) was 2219 (1907‐2581) ng·h/mL.
